Measurements published in ChEMBL document CHEMBL4177701, “A novel series of enoyl reductase inhibitors targeting the ESKAPE pathogens, Staphylococcus aureus and Acinetobacter baumannii” (Bioorg Med Chem, 2018).
In brackets after ≈: the same amount, converted by molar mass. Activity calls are given as the source filed them. No cut-off for these calls is given here.

Tests used:
[1] = Solubility of the compound; type: physicochemical
[2] = Competitive inhibition of Acinetobacter baumannii 2208 ATCC 19606 FabI using crotonyl-CoA as substrate in presence of NADPH/NADH after 10 mins by fluorescence assay; design: species or system Acinetobacter baumannii ATCC 19606 = CIP 70.34 = JCM 6841
HepG2 [3] = assay: Cytotoxicity against human HepG2 cells assessed as reduction in cell viability after 24 hrs in presence of 10% FBS by MTT assay; type: cell-based; details: HepG2, 24 h
Procedure, shortened: (§1)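 HepG2 cells in EMEM with either 10% FBS or 0.5% FBS plus 10% Cell-Ess serum replacement. Seeded at 25,000 cells/well and incubated overnight at 37 °C, 5% CO2. Treated 24 h at 100–3 μg/mL, with matched DMSO controls. MTT added for 2 h, formazan extracted in DMSO, absorbance read at 570 nm. Run in duplicate; IC50 taken from the viability plot against the DMSO control.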

Staphylococcus aureus [4] = assay: Selectivity ratio of MIC for Staphylococcus aureus RN4220 over-expressing FabI to MIC for Staphylococcus aureus RN4220; type: functional
Acinetobacter baumannii [5] = assay: Synergistic antibacterial activity against Acinetobacter baumannii 2208 ATCC 19606 in presence of colistin by checkerboard method; type: functional; details: ATCC 19606 = CIP 70.34 = JCM 6841 2208
Acinetobacter baumannii [6] = assay: Synergistic antibacterial activity against Acinetobacter baumannii 2208 ATCC 19606 assessed as colistin MIC by checkerboard method; type: functional; details: ATCC 19606 = CIP 70.34 = JCM 6841 2208
Acinetobacter baumannii [7] = assay: Antibacterial activity against Acinetobacter baumannii 2208 ATCC 19606 by microbroth dilution method; type: functional; details: ATCC 19606 = CIP 70.34 = JCM 6841 2208
Procedure, shortened: (§2)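 Microbroth dilution MIC; each value is the mean of at least two runs, within two-fold experimental uncertainty.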

HepG2 [8] = assay: Cytotoxicity against human HepG2 cells assessed as reduction in cell viability after 24 hrs in presence of 0.5% FBS by MTT assay; type: cell-based; details: HepG2, 24 h; procedure, shortened: as §1
Escherichia coli [9] = assay: Antibacterial activity against Escherichia coli BW25113 mutant by microbroth dilution method; type: functional
Procedure, shortened: (§3)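 Broth microdilution MIC; reported value is mean of at least two runs, within two-fold experimental uncertainty.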

Acinetobacter baumannii [10] = assay: Synergistic antibacterial activity against MDR Acinetobacter baumannii ATCC BAA-1605 assessed as fold reduction in colistin MIC by checkerboard method; type: functional
Acinetobacter baumannii [11] = assay: Synergistic antibacterial activity against MDR Acinetobacter baumannii ATCC BAA-1605 assessed as colistin MIC by checkerboard method; type: functional
Staphylococcus aureus [12] = assay: Antibacterial activity against Staphylococcus aureus Newman by microbroth dilution method; type: functional; procedure, shortened: as §2
[13] = system: Acinetobacter baumannii ATCC 19606 = CIP 70.34 = JCM 6841; assay: Binding affinity to Acinetobacter baumannii 2208 ATCC 19606 FabI by SPR assay
[14] = target: T1, Enoyl-[acyl-carrier-protein] reductase [NADPH] FabI (Staphylococcus aureus, UniProt Q6GI75); assay: Competitive inhibition of Staphylococcus aureus subsp. aureus Rosenbach ATCC 43300 FabI using crotonyl-CoA as substrate in presence of NADPH/NADH after 10 mins by fluorescence assay
T1 sequence (Q6GI75 whole entry): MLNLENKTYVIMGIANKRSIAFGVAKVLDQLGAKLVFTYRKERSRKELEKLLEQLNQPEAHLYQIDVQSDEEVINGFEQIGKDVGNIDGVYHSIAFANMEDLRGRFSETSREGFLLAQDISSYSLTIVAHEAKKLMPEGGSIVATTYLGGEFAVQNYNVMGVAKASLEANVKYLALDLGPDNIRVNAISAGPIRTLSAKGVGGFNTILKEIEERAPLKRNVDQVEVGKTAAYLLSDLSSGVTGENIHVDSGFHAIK

Acinetobacter baumannii [15] = assay: Synergistic antibacterial activity against Acinetobacter baumannii 2208 ATCC 19606 assessed as fractional inhibitory concentration in presence of colistin by checkerboard method; type: functional, ATCC 19606 = CIP 70.34 = JCM 6841 2208
Staphylococcus aureus [16] = assay: Antibacterial activity against Staphylococcus aureus RN4220 over-expressing FabI by microbroth dilution method; type: functional; procedure, shortened: as §3
[17] = target: T2, Enoyl-[acyl-carrier-protein] reductase [NADPH] FabI (Staphylococcus aureus) (UniProt Q6GI75); assay: Binding affinity to Staphylococcus aureus subsp. aureus Rosenbach ATCC 43300 FabI by SPR assay
T2 sequence (whole entry): T1 sequence (Q6GI75 whole entry)

Acinetobacter baumannii [18] = assay: Synergistic antibacterial activity against MDR Acinetobacter baumannii ATCC BAA-1605 in presence of colistin by checkerboard method; type: functional
Procedure, shortened: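 Checkerboard broth dilution in tryptic soy broth. Colistin 4 to 0.03 μg/mL against analog 100 to 0.19 μg/mL, crossed. Clear wells scored. ΣFIC = C/MIC(compound) + C/MIC(partner); <0.5 synergy, 0.5–2 indifference, >2 antagonism.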

Acinetobacter baumannii [19] = assay: Synergistic antibacterial activity against MDR Acinetobacter baumannii ATCC BAA-1605 assessed as fractional inhibitory concentration in presence of colistin by checkerboard method; type: functional
[20] = Inhibition of Acinetobacter baumannii 2208 ATCC 19606 FabI using crotonyl-CoA as substrate in presence of NADPH/NADH after 10 mins by fluorescence assay; design: species or system Acinetobacter baumannii ATCC 19606 = CIP 70.34 = JCM 6841
Procedure, shortened: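 AbFabI, 200 nM, in 50 mM MES/100 mM NaCl with 200 μM NADH, 0.1 mg/mL BSA and 0.01% triton. Reaction started with 300 μM crotonyl-CoA. NADH fluorescence read at 340/460 nm. Compounds tested at 0.4 nM–200 μM. Initial 10-min slopes were compared with a DMSO no-compound control. At least two independent experiments, each in duplicate; two-fold uncertainty.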

Acinetobacter baumannii [21] = assay: Synergistic antibacterial activity against Acinetobacter baumannii 2208 ATCC 19606 in presence of polymixin B by checkerboard method; type: functional; details: ATCC 19606 = CIP 70.34 = JCM 6841 2208
Acinetobacter baumannii [22] = assay: Synergistic antibacterial activity against Acinetobacter baumannii 2208 ATCC 19606 assessed as polymixin B MIC by checkerboard method; type: functional; details: ATCC 19606 = CIP 70.34 = JCM 6841 2208
Acinetobacter baumannii [23] = assay: Synergistic antibacterial activity against Acinetobacter baumannii 2208 ATCC 19606 assessed as fractional inhibitory concentration in presence of polymixin B by checkerboard method; type: functional, ATCC 19606 = CIP 70.34 = JCM 6841 2208
[24] = Selectivity index, ratio for IC50 for human HepG2 cells to MIC for Staphylococcus aureus RN4220; type: toxicity; details: read-out: Selectivity Index
[25] = Selectivity index, ratio for IC50 for human HepG2 cells to MIC for methicillin-resistant Staphylococcus aureus subsp. aureus Rosenbach ATCC 43300; type: toxicity
[26] = Selectivity index, ratio for IC50 for human HepG2 cells to MIC for Staphylococcus aureus RN4220 over-expressing FabI; type: toxicity
Escherichia coli [27] = assay: Antibacterial activity against Escherichia coli BW25113 harboring TolC deletion mutant by microbroth dilution method; type: functional; procedure, shortened: as §3
Staphylococcus aureus [28] = assay: Antibacterial activity against methicillin-resistant Staphylococcus aureus subsp. aureus Rosenbach ATCC 43300 by microbroth dilution method; type: functional; procedure, shortened: as §3
[29] = Protein binding in mouse serum; type: ADME, cell-free; details: read-out: PB (converted)
[30] = Protein binding in dog serum; type: ADME, cell-free, Canis lupus familiaris; details: read-out: PB (converted)
[31] = Protein binding in human serum; type: ADME, cell-free; details: read-out: PB (converted)
[32] = Protein binding in rat serum; type: ADME, cell-free; details: read-out: PB (converted)

Row | SMILES | Ki [2] | IC50 (HepG2 [3]) | Selectivity ratio (Staphylococcus aureus [4]) | MIC (Acinetobacter baumannii [5]) | MIC (Acinetobacter baumannii [6]) | MIC (Acinetobacter baumannii [7]) | IC50 (HepG2 [8]) | fold change (FC) (Acinetobacter baumannii [10]) | MIC (Acinetobacter baumannii [11]) | MIC (Staphylococcus aureus [12]) | Activity [13] | Ki [14] | FIC (Acinetobacter baumannii [15]) | MIC (Staphylococcus aureus [16]) | Activity [17] | MIC (Acinetobacter baumannii [18]) | FIC (Acinetobacter baumannii [19]) | IC50 [20] | MIC (Acinetobacter baumannii [21]) | MIC (Acinetobacter baumannii [22]) | other results
1 | O=C(Cc1ccccc1)N1CCC(c2ccccc2)C1 (configuration not stated) |  |  |  |  |  |  |  |  |  |  |  |  |  |  |  |  |  |  |  |  | solubility [1]: Insoluble
2 | COc1ccccc1C1CCN(C(=O)Cc2ccccc2Cl)C1 (racemic) | 1800 nM | 75 µg/mL | 4 | 12.5 µg/mL | 0.39 µg/mL | > 200 µg/mL | 39 µg/mL | 10 | 0.39 µg/mL | 75.8 µM (≈ 25 µg/mL) | Active | 200 nM | 0.19 | 50 µg/mL (≈ 152 µM) | Active | 25 µg/mL | 0.25 | 3600 nM |  |  | MIC (Escherichia coli [9]): > 200 µg/mL
3 | O=C(Cc1ccccc1Cl)N1CCC(c2ccccc2)C1 (racemic) | 1600 nM | 79 µg/mL | 4 | 12.5 µg/mL | 0.39 µg/mL | > 200 µg/mL | 55 µg/mL | 10 | 0.78 µg/mL | 41.7 µM (≈ 12.5 µg/mL) | Active | 4000 nM | 0.31 |  | Active | 25 µg/mL | 0.25 | 3100 nM | 50 µg/mL | 3.75 µg/mL | FIC (Acinetobacter baumannii [23]): 0.28
4 | COc1ccccc1C1CCN(C(=O)/C=C/c2ccc(NC(C)=O)nc2)C1 (racemic) | 200 nM | 219 µg/mL | 4 | 25 µg/mL | 0.39 µg/mL | > 200 µg/mL | 138 µg/mL | 10 | 0.78 µg/mL | 34.2 µM (≈ 12.5 µg/mL) | Active | 1300 nM |  |  | Active | 12.5 µg/mL | 0.31 | 420 nM | 50 µg/mL | 15 µg/mL | Selectivity ratio [24]: > 10; Selectivity ratio [25]: 8.8; Selectivity ratio [26]: 4.4; MIC (Escherichia coli [27]): 0.75 µg/mL (≈ 2.05 µM); FIC (Acinetobacter baumannii [23]): 0.37
5 | O=C(Cc1ccccc1Cl)N1CCC(c2ccc3c(c2)OCO3)C1 (racemic) | 3900 nM | 64 µg/mL | >4 | 6.25 µg/mL | 0.78 µg/mL | > 200 µg/mL | 46 µg/mL | 10 | 0.78 µg/mL | 18.2 µM (≈ 6.26 µg/mL) | Active | 900 nM | 0.28 | > 200 µg/mL | Active | 12.5 µg/mL | 0.31 | 7800 nM |  |  | MIC (Staphylococcus aureus [28]): 25 µg/mL (≈ 72.7 µM); MIC (Escherichia coli [27]): 25 µg/mL (≈ 72.7 µM)
6 | Cc1c(CN(C)C(=O)/C=C/c2cnc3c(c2)CCC(=O)N3)oc2ccccc12 [AFN-1252] |  |  |  |  |  |  |  |  |  |  |  |  |  |  |  |  |  |  |  |  | fraction unbound [29]: 0.05; fraction unbound [30]: 0.05; fraction unbound [31]: 0.05; fraction unbound [32]: 0.05
